# Experimental data reported in ChEMBL document CHEMBL2321832, “A Fluorescent Styrylquinoline with Combined Therapeutic and Diagnostic Activities against Alzheimer's and Prion Diseases” (ACS Med Chem Lett, 2013).
# pEC50: −log10 of the molar value. Activity calls are given as the source filed them. The calls are words filed in the database; no cut-off is given here.
# Tests used:
# [1] = target: Amyloid-beta precursor protein (Homo sapiens) (UniProt P05067); assay: Inhibition of amyloid beta (1 to 42) (unknown origin) fibril formation at 1:1 compound to amyloid beta ratio after 24 hrs by Thioflavin T-based fluorometric assay
# Sequence of Amyloid-beta precursor protein (Homo sapiens) (P05067 whole entry, the tested form may be a part): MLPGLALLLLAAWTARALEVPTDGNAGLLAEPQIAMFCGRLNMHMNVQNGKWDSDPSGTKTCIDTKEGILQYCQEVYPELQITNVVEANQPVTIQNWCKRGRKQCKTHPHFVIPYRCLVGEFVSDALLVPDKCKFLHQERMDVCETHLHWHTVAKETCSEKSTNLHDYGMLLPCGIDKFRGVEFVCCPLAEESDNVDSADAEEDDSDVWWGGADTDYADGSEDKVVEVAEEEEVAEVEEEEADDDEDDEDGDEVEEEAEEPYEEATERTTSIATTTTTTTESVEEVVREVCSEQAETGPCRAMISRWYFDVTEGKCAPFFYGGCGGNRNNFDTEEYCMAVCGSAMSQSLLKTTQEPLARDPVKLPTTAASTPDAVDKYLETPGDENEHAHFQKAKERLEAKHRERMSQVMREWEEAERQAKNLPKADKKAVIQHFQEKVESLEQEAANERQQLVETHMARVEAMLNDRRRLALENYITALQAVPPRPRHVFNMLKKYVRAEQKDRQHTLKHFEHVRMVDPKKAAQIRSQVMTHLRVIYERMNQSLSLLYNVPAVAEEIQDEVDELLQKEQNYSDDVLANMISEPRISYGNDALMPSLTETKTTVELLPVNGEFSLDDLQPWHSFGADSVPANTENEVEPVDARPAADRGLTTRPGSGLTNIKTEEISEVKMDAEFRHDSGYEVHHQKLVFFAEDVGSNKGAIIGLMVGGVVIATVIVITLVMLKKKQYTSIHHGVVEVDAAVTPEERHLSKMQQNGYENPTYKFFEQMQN
# [2] = Permeability of the compound assessed as diffusion from donor plate through porcine brain lipid membrane into acceptor plate at pH 7.4 by PAMPA method; format: ADME; details: pig, read-out: permeability
# Procedure, shortened: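 PAMPA permeability (Pe) reported as mean ± SD of two experiments. CNS+ assigned when Pe > 3.74 × 10⁻⁶ cm s⁻¹; CNS+/− when Pe lies between 3.74 × 10⁻⁶ and 1.50 × 10⁻⁶ cm s⁻¹.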
# [3] = Cytotoxicity against mouse ScGT1 cells assessed as cell viability at 1 uM after 5 days by fluorescence plate reader analysis; format: cell-based; details: read-out: Activity
# [4] = Cytotoxicity against mouse ScGT1 cells assessed as cell viability at EC50 concentration after 5 days by fluorescence plate reader analysis; format: cell-based; details: read-out: Activity
# ScGT1 [5] = assay: Antiprion activity against scrapie prion protein (unknown origin) infected in mouse ScGT1 cells assessed as decrease in PrPSc accumulation after 5 days measured following PK digestion by Western blot analysis; format: cell-based
# [6] = target: Major prion protein (Mus musculus) (UniProt P04925); assay: Inhibition of mouse PrP (23-230) fibril formation assessed as extension of lag phase at 50 uM by amyloid seeding assay
# Sequence of Major prion protein (Mus musculus) (P04925 whole entry): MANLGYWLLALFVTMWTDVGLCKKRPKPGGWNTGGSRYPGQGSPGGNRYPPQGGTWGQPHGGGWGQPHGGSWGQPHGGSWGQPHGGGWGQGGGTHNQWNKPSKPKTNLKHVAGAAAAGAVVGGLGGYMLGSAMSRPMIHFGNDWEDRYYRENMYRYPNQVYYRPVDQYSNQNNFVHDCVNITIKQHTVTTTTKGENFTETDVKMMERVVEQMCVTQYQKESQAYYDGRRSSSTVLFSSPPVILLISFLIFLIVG
# [7] = Antiprion activity against scrapie prion protein (unknown origin) infected in mouse ScGT1 cells assessed as inhibition of PrPSc replication by ELISA; format: cell-based
# ScGT1 [8] = assay: Binding affinity to scrapie prion protein (unknown origin) aggregate in mouse ScGT1 cells at 0.84 mM measured following denaturation with 6 M guanidinium chloride by fluorescence microscopy; format: cell-based
# Procedure, shortened: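 Cells denatured with 6 M guanidinium chloride, then stained with 3·HCl at 0.84 mM (0.025%). Uninfected GT1 cells, with or without denaturation, serve as control. Imaged by fluorescence microscopy with FITC and ThS filter sets, nuclei counterstained with DAPI. Pattern compared with 0.025% Thioflavin S staining. A second line, ScN2a, was also used.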
# [9] = target: Amyloid-beta precursor protein (Homo sapiens) (UniProt P05067); assay: Binding affinity to amyloid beta (1 to 42) (unknown origin) at 0.5 uM by fluorescence analysis
# [10] = target: Amyloid-beta precursor protein (Homo sapiens) (UniProt P05067); assay: Displacement of Thioflavin-T from pre-aggregated amyloid beta (1 to 42) (unknown origin) at >25 nM by fluorometric assay
# [11] = target: Amyloid-beta precursor protein (Homo sapiens) (UniProt P05067); assay: Binding affinity to pre-aggregated amyloid beta (1 to 42) (unknown origin) at 25 nM by Thioflavin T-based fluorometric assay
# [12] = Cytotoxicity against mouse ScGT1 cells assessed as cell viability at 10 uM after 5 days by fluorescence plate reader analysis; format: cell-based; details: read-out: Activity
# ScGT1 [13] = assay: Binding affinity to PK-resistant scrapie prion protein (unknown origin) aggregate in mouse ScGT1 cells at 0.25 mM measured following PK digestion by fluorescence microscopy; format: cell-based
# Procedure, shortened: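 ScGT1 cells stained with 3·HCl at 0.25 mM after a proteinase K digestion step that removes PK-sensitive PrP^C. Uninfected GT1 cells processed the same way serve as control. Imaged by fluorescence microscopy, mainly with the FITC filter set and confirmed with the ThS filter set.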
# [14] = target: Amyloid-beta precursor protein (Homo sapiens) (UniProt P05067); assay: Binding affinity to pre-aggregated amyloid beta (1 to 42) (unknown origin) assessed as hyperchromic effect at 5 uM by fluorescence analysis
# Procedure, shortened: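 Emission spectra of compound (5 μM) recorded in 10 mM phosphate buffer, pH 7.4, with and without aggregated Aβ42 (3 μM).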
SMILES,inhibition [1],Papp [2],"viability at 120 h, 1 µM [3]",viability at 120 h [4],inhibition (ScGT1 [5]),TIME [6],pEC50 [7],inhibition ([1]; concentration not given here),Activity (ScGT1 [8]),Activity [9],Activity [10],Activity [11],"viability at 120 h, 10 µM [12]",Activity (ScGT1 [13]),Activity [14]
COc1ccc2nc(/C=C/c3ccccc3)ccc2c1,inactive,8.5 ×10⁻⁶ cm/s,60%,74.9%,Dose-dependent effect,> 70 h,6.15,,,,,,,,
CCN(CC)CCCC(C)Nc1c2ccc(Cl)cc2nc2ccc(OC)cc12 (centres undefined) [QUINACRINE],,,,100%,,,6.40,,,,,,,,
O=C(CN1CCCC1)Nc1ccc(Cc2ccc(NC(=O)CN3CCCC3)cc2)cc1,,,,93.4%,Dose-dependent effect,,5.82,,,,,,,,
Cc1ccc2nc(/C=C/c3ccc(N)cc3)ccc2c1,,23.1 ×10⁻⁶ cm/s,> 90%,94.6%,Dose-dependent effect,> 70 h,6.30,42.4%,Active,Active,Active,Active,60%,Active,Active
Cc1ccc2nc(/C=C/c3ccccc3)ccc2c1,inactive,3 ×10⁻⁶ cm/s,> 90%,90.5%,Dose-dependent effect,> 70 h,6.30,,,,,,,,
COc1cc(/C=C/C(=O)CC(=O)/C=C/c2ccc(O)c(OC)c2)ccc1O,,,,,,,,73%,,,,,,,
